Consider 34 compounds from ChEMBL document CHEMBL1153845, “New derivatives of 3,5-substituted-1,4,2-dioxazoles: synthesis and activity against Entamoeba histolytica” (Eur J Med Chem, 2009).

The nature of series [1]: Safety index, ratio of IC50 for HEK cells to IC50 for Entamoeba histolytica HM-1:IMSS. Format: toxicity, cell-based, HEK293. To be noted: human, HEK cells (versus Entamoeba histolytica HM-1:IMSS); read-out: Ratio IC50.
The subject of a further series is Entamoeba histolytica. Put plainly: Antiamnesic activity against Entamoeba histolytica HM-1:IMSS after 72 hrs by trypan blue exclusion assay. The series is classed as functional, organism-based. In a few lines: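 Microdilution in TYIS-33 medium, trophozoites counted by haemocytometer with trypan blue viability check, 1.7 × 10⁴ organisms/well. Plates gassed with N₂ 10 min, 37 °C for 72 h. Washed with 0.9% NaCl, methanol-fixed, eosin-stained, dye released with 0.1 N NaOH, OD 490 nm. % inhibition vs log dose, IC50 by linear regression. Metronidazole standard. Three independent experiments.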

A short description of series [2]: Cytotoxicity against HEK cells after 44 hrs by MTT assay. The series is classed as cell-based. The following applies: Homo sapiens, HEK293, 44 h. In a few lines:
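Transformed human kidney epithelial (Graham) cells kept at 37 °C in 5% CO₂. Trypsinized cells at 0.5 million cells/ml plated with compounds for 44 h, then 2 mM MTT for a further 4 h. Formazan dissolved in DMSO, absorbance 540 nm with 690 nm reference, % viability vs controls. Three independent experiments.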

Setting [3] is: in the assay text read “Antiamoebic” for “Antiamnesic”.

In general, IC50 refers to the point on the concentration scale where inhibition reaches its midpoint. Read a low IC50 as inhibition by little substance.

Turning to `CC1(c2ccccn2)ON=C(c2ccccc2Cl)O1` (stereo unspecified), the selectivity ratio in series [1] was greater than 61.7. For the same compound, the IC50 with Entamoeba histolytica was 1620 nM; in series [2], greater than 100000 nM.
Consider `CCc1ccc(C2ON=C(c3ccccc3Cl)O2)cc1` (stereo unspecified), for which the selectivity ratio in series [1] is greater than 55.5. Besides, the results for the IC50 (in the series with Entamoeba histolytica; in series [2]) were greater than 1800 nM and greater than 100000 nM, respectively.
The like results for `CCc1ccc(C2ON=C(c3ccc(Cl)cc3)O2)cc1` (stereo unspecified) were, in that order, greater than 55.5, greater than 1800 nM and greater than 100000 nM.
As for `CC1(c2cccc(Br)c2)ON=C(c2cccc(Cl)c2)O1` (stereo unspecified), the selectivity ratio in series [1] was greater than 55.5. Besides, the concentration for half-maximal inhibition (IC50) is greater than 1800 nM in the series on Entamoeba histolytica and greater than 100000 nM in series [2].
Turning to `CCC1(c2cccc(Cl)c2)ON=C(c2ccc(Cl)cc2)O1` (stereo unspecified), in series [1], the selectivity ratio was greater than 55.5. In addition, the IC50 is greater than 1800 nM with Entamoeba histolytica and greater than 100000 nM in series [2].
With `Clc1ccc(C2=NOC(c3ccccc3Cl)O2)cc1` (stereo unspecified), the selectivity ratio in series [1] is greater than 208. For the same compound, the IC50 in the series with Entamoeba histolytica is 480 nM; in series [2], greater than 100000 nM.
For the compound `Clc1ccc(C2=NOC(c3cccc(Cl)c3)O2)cc1` (stereo unspecified), in series [1], the selectivity ratio is greater than 116. In addition, the 50% inhibitory concentration (IC50) with Entamoeba histolytica (setting [3]) is 860 nM; in series [2], greater than 100000 nM.
With `CC1(c2ccc(Cl)cc2)ON=C(c2ccc(Cl)cc2)O1` (stereo unspecified), in series [1], the selectivity ratio was greater than 55.5. Also, the IC50 is greater than 1800 nM in the series on Entamoeba histolytica and greater than 100000 nM in series [2].
With `CC1(c2cccc(Br)c2)ON=C(c2ccc(Cl)cc2)O1` (stereo unspecified), the selectivity ratio in series [1] was greater than 55.5. For the same compound, the IC50 in the series on Entamoeba histolytica was greater than 1800 nM; in series [2], greater than 100000 nM.
For the compound `Clc1ccc(C2=NOC(c3ccc(Cl)c(Cl)c3)O2)cc1` (stereo unspecified), the selectivity ratio in series [1] is greater than 88.5. For the same compound, the results for the IC50 (with Entamoeba histolytica (setting [3]); in series [2]) were 1130 nM and greater than 100000 nM, respectively.
In the case of `Clc1ccc(C2=NOC(c3ccc(Cl)cc3)O2)cc1` (stereo unspecified), the selectivity ratio in series [1] is greater than 189. The results for the IC50 (in the series with Entamoeba histolytica (setting [3]); in series [2]) were 530 nM and greater than 100000 nM, respectively.
`Cc1ccc(C2ON=C(c3ccc(Cl)cc3)O2)cc1` (stereo unspecified): in series [1], the selectivity ratio was greater than 55.5. Besides, the half-inhibitory concentration (IC50) in the series with Entamoeba histolytica is greater than 1800 nM; in series [2], greater than 100000 nM.
The like results for `Clc1ccc(C2ON=C(c3ccccc3Cl)O2)cc1` (stereo unspecified) were, in that order, greater than 196, 510 nM and greater than 100000 nM.
Turning to `Cc1ccc(C2ON=C(c3ccccc3Cl)O2)cc1` (stereo unspecified), the selectivity ratio in series [1] is greater than 55.5. The IC50 with Entamoeba histolytica is greater than 1800 nM; in series [2], greater than 100000 nM.
In the case of `CC1(c2ccc(Cl)cc2)ON=C(c2cccc(Cl)c2)O1` (stereo unspecified), in series [1], the selectivity ratio was greater than 55.5. For the same compound, the values for the IC50 (with Entamoeba histolytica (setting [3]); in series [2]) were greater than 1800 nM and greater than 100000 nM, respectively.
As for `CCC1(c2cccc(Cl)c2)ON=C(c2cccc(Cl)c2)O1` (stereo unspecified), the selectivity ratio in series [1] is greater than 55.5. The IC50 is greater than 1800 nM in the series on Entamoeba histolytica and greater than 100000 nM in series [2].
For the compound `Clc1cccc(C2=NOC(c3ccccc3Cl)O2)c1` (stereo unspecified), the selectivity ratio in series [1] was greater than 161. Also, the IC50 was 620 nM in the series with Entamoeba histolytica (setting [3]) and greater than 100000 nM in series [2].
For `CCC1(c2cccc(Cl)c2)ON=C(c2ccccc2Cl)O1` (stereo unspecified), the selectivity ratio in series [1] was greater than 55.5. The IC50 in the series on Entamoeba histolytica was greater than 1800 nM; in series [2], greater than 100000 nM.
Take `CC1(c2cccc(Br)c2)ON=C(c2ccccc2Cl)O1` (stereo unspecified): in series [1], the selectivity ratio is greater than 55.5. The IC50 in the series on Entamoeba histolytica is greater than 1800 nM; in series [2] it was greater than 100000 nM.
`Clc1ccccc1C1=NOC(c2ccccc2Cl)O1` (stereo unspecified): in series [1], the selectivity ratio was greater than 244. The half-inhibitory concentration (IC50) was 410 nM in the series with Entamoeba histolytica and greater than 100000 nM in series [2].
As to `Clc1cccc(C2=NOC(c3ccc(Cl)c(Cl)c3)O2)c1` (stereo unspecified), in series [1], the selectivity ratio is greater than 82.6. The values for the IC50 (in the series on Entamoeba histolytica; in series [2]) were 1210 nM and greater than 100000 nM, respectively.
As for `Clc1cccc(C2=NOC(c3cccc(Cl)c3)O2)c1` (stereo unspecified), in series [1], the selectivity ratio was greater than 110. Also, the values for the IC50 (in the series on Entamoeba histolytica (setting [3]); in series [2]) were 910 nM and greater than 100000 nM, respectively.
Take `Clc1ccc(C2ON=C(c3ccccc3Cl)O2)cc1Cl` (stereo unspecified): the selectivity ratio in series [1] was greater than 124. For the same compound, the 50% inhibitory concentration (IC50) in the series with Entamoeba histolytica is 810 nM; in series [2] it was greater than 100000 nM.
On to `Clc1ccc(C2ON=C(c3cccc(Cl)c3)O2)cc1` (stereo unspecified), for which the selectivity ratio in series [1] was greater than 141. The IC50 in the series on Entamoeba histolytica (setting [3]) is 710 nM; in series [2] it was greater than 100000 nM.
In the case of `CCc1ccc(C2ON=C(c3cccc(Cl)c3)O2)cc1` (stereo unspecified), in series [1], the selectivity ratio was greater than 55.5. The IC50 with Entamoeba histolytica (setting [3]) was greater than 1800 nM; in series [2], greater than 100000 nM.
For the compound `CCC1(c2cccc(Br)c2)ON=C(c2ccc(Cl)cc2)O1` (stereo unspecified), in series [1], the selectivity ratio was greater than 55.5. The IC50 in the series with Entamoeba histolytica was greater than 1800 nM; in series [2] it was greater than 100000 nM.
Taken in the same sequence, the figures for `CC1(c2ccc(Cl)cc2)ON=C(c2ccccc2Cl)O1` (stereo unspecified) were greater than 55.5, greater than 1800 nM and greater than 100000 nM.
Consider `CC1(c2ccccn2)ON=C(c2cccc(Cl)c2)O1` (stereo unspecified), for which the selectivity ratio in series [1] is greater than 57.8. Further, the half-maximal inhibitory concentration (IC50) in the series with Entamoeba histolytica was 1730 nM; in series [2], greater than 100000 nM.
Taken in the same sequence, the figures for `CC1(c2ccccn2)ON=C(c2ccc(Cl)cc2)O1` (stereo unspecified) were greater than 63.3, 1580 nM and greater than 100000 nM.
Consider `Cc1ccc(C2ON=C(c3cccc(Cl)c3)O2)cc1` (stereo unspecified), for which the selectivity ratio in series [1] was greater than 55.5. For the same compound, the IC50 in the series with Entamoeba histolytica (setting [3]) was greater than 1800 nM; in series [2] it was greater than 100000 nM.
With `CCC1(c2cccc(Br)c2)ON=C(c2cccc(Cl)c2)O1` (stereo unspecified), the selectivity ratio in series [1] was greater than 55.5. The IC50 in the series on Entamoeba histolytica was greater than 1800 nM; in series [2] it was greater than 100000 nM.
Consider `CCC1(c2cccc(Br)c2)ON=C(c2ccccc2Cl)O1` (stereo unspecified), for which the selectivity ratio in series [1] is greater than 55.5. Also, the IC50 in the series on Entamoeba histolytica was greater than 1800 nM; in series [2] it was greater than 100000 nM.
On to `Clc1cccc(C2ON=C(c3ccccc3Cl)O2)c1` (stereo unspecified), for which the selectivity ratio in series [1] is greater than 139. Moreover, the IC50 is 720 nM in the series with Entamoeba histolytica and greater than 100000 nM in series [2].
`Cc1ncc([N+](=O)[O-])n1CCO` [METRONIDAZOLE]: the selectivity ratio in series [1] was greater than 55.5. Also, the IC50 in series [2] is greater than 100000 nM.
